Source: ChEMBL document CHEMBL4011636, “Utilization of an Active Site Mutant Receptor for the Identification of Potent and Selective Atypical 5-HT2C Receptor Agonists” (J Med Chem, 2017)

How the values were obtained:
Rattus norvegicus [1] = test: Antiobesity activity in ad libitum feeding Sprague-Dawley rat model assessed as reduction in food intake at 10 mg/kg, po administered at 60 mins prior to the onset of the dark cycle followed by incubation for first 8 hrs in light cycle and 12 hrs in dark cycle; assay type: functional; set-up: scale not given: the % may be the effect or the level left
Method in brief: (§1)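 Male Sprague Dawley rats (~225 g; n = 6), trained in operant chambers, dosed orally with compound or vehicle (14% PPG, 1% Tween, 85% water) 60 min before dark onset. Food intake was monitored in individual boxes for 20 h (12 h dark plus first 8 h light). Percent reduction was computed from drug-treated versus vehicle-treated total intake.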

[2] = target: T1, 5-hydroxytryptamine receptor 2B (Homo sapiens, UniProt P41595); test: Agonist activity at recombinant human 5-HT2B receptor expressed in HEK293E cells assessed as induction of intracellular Ca2+ levels after 90 secs by Fluo-4-dye based FLIPR assay; assay type: cell-based, HEK293
Method in brief: (§2)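 HEK293E cells stably expressing human receptor (VNV isoform for 5-HT2C; ~400−795 fmol/mg protein), grown in DMEM with 10% dialyzed FBS and G418. Cells plated at 20 000/well in serum-free DMEM overnight at 37 °C, then loaded 1 h at room temperature with 5 μM Fluo-4 in HBSS/25 mM HEPES. Eleven compound concentrations added on FLIPR, Ca2+ signal read for 90 s. EC50 from a four-parameter logistic fit, at least triplicate.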

[3] = target: 5-hydroxytryptamine receptor 2A (Homo sapiens, UniProt P28223); test: Agonist activity at recombinant human 5-HT2A receptor expressed in HEK293E cells assessed as induction of intracellular Ca2+ levels after 90 secs by Fluo-4-dye based FLIPR assay; assay type: cell-based, HEK293; method in brief: as §2
[4] = target: T2, 5-hydroxytryptamine receptor 2C (Homo sapiens) (UniProt P28335); test: Intrinsic activity at recombinant human 5-HT2C receptor expressed in HEK293E cells assessed as induction of intracellular Ca2+ levels after 90 secs by Fluo-4-dye based FLIPR assay relative to serotonin; assay type: functional, cell-based; settings: HEK293
T2 sequence (whole entry): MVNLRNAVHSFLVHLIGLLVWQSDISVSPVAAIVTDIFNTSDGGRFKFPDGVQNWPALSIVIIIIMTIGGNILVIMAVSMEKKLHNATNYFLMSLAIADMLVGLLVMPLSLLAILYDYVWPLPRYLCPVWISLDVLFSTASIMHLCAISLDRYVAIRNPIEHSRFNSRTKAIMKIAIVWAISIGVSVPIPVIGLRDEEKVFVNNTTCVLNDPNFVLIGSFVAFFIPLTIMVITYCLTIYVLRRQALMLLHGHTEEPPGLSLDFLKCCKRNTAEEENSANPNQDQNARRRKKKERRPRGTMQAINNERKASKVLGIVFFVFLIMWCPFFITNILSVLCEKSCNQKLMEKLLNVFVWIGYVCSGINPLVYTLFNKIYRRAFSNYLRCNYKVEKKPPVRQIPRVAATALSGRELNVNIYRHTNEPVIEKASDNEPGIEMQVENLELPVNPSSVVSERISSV
Method in brief: (§3)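 FLIPR Fluo-4 Ca2+ assay in HEK293E cells stably expressing the human receptor (VNV isoform for 5-HT2C), eleven-point concentration series, 90 s read. Response normalized to 3 μM serotonin on the same plate (defined as IA = 1). Intrinsic activity taken from a four-parameter logistic fit.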

[5] = target: T3, 5-hydroxytryptamine receptor 2C (Homo sapiens, UniProt P28335); test: Agonist activity at recombinant human 5-HT2C receptor expressed in HEK293E cells assessed as induction of intracellular Ca2+ levels after 90 secs by Fluo-4-dye based FLIPR assay; assay type: functional, cell-based, HEK293; method in brief: as §2
T3 sequence (P28335 whole entry): T2 sequence (whole entry)

[6] = Agonist activity at recombinant human 5-HT2C receptor D134A mutant expressed in HEK293E cells assessed as induction of intracellular Ca2+ levels after 90 secs by Fluo-4-dye based FLIPR assay; assay type: cell-based; settings: HEK293
[7] = Metabolic stability in human liver microsomes assessed as parent compound remaining at […] after 10 mins; assay type: ADME, microsome; settings: read-out: Stability
[8] = Metabolic stability in rat liver microsomes assessed as parent compound remaining at […] after 10 mins; assay type: ADME, microsome; settings: read-out: Stability
Rattus norvegicus [9] = test: Antiobesity activity in ad libitum feeding Sprague-Dawley rat model assessed as reduction in food pellet consumption at 10 mg/kg, po administered at 60 mins prior to the onset of the dark cycle followed by incubation for first 8 hrs in light cycle and 12 hrs in dark cycle; assay type: functional; set-up: scale not given: the % may be the effect or the level left; method in brief: as §1
[10] = target: T1, 5-hydroxytryptamine receptor 2B; test: Intrinsic activity at recombinant human 5-HT2B receptor expressed in HEK293E cells assessed as induction of intracellular Ca2+ levels after 90 secs by Fluo-4-dye based FLIPR assay relative to serotonin; assay type: functional, cell-based; settings: HEK293; method in brief: as §3
[11] = Drug uptake in Sprague-Dawley rat brain at 30 mg/kg, po measured at 2 hrs post dose by LC/MS-MS analysis; assay type: ADME, organism-based; settings: read-out: Drug uptake
Method in brief: (§4)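 Male rats given 30 mg/kg orally in 0.15% docusate sodium/2% PVP-K/97.85% water. Plasma and brain were sampled at a single time point after dosing. Brain was diluted 1:2 (vol/weight) with water before homogenization (dilution factor 3). Concentrations were measured by LC/MS−MS after acetonitrile protein precipitation. Values are the average of three animals; B/P is the brain to plasma ratio.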

[12] = Permeability of compound at pH 5.5 by PAMPA; assay type: physicochemical; settings: read-out: permeability
[13] = Permeability of compound at pH 7.4 by PAMPA; assay type: physicochemical; settings: read-out: permeability
[14] = Permeability across basolateral to apical side in human Caco2 cells; assay type: ADME, cell-based; settings: Caco-2, read-out: permeability
[15] = Permeability across apical to basolateral side in human Caco2 cells; assay type: ADME, cell-based; settings: Caco-2, read-out: permeability
[16] = Efflux ratio of permeability across basolateral to apical side in human Caco2 cells; assay type: ADME, cell-based; settings: Caco-2
[17] = Protein binding in human plasma; assay type: ADME, cell-free; settings: read-out: PPB (converted)
[18] = Protein binding in rat plasma; assay type: ADME, cell-free; settings: read-out: PPB (converted)
[19] = Half life in human microsomes; assay type: ADME, Microsome
[20] = Half life in rat microsomes; assay type: ADME, Microsome
[21] = Plasma concentration in Sprague-Dawley rat at 30 mg/kg, po measured at 2 hrs post dose by LC/MS-MS analysis; assay type: ADME, organism-based; method in brief: as §4
[22] = Ratio of drug uptake in Sprague-Dawley rat brain to plasma at 30 mg/kg, po measured at 2 hrs post dose by LC/MS-MS analysis; assay type: ADME, organism-based; settings: read-out: BPR; method in brief: as §4
[23] = Drug uptake in Sprague-Dawley rat brain at 30 mg/kg, po measured at 1 hr post dose by LC/MS-MS analysis; assay type: ADME, organism-based; settings: read-out: Drug uptake; method in brief: as §4
[24] = Plasma concentration in Sprague-Dawley rat at 30 mg/kg, po measured at 1 hr post dose by LC/MS-MS analysis; assay type: ADME, organism-based; method in brief: as §4
[25] = Ratio of drug uptake in Sprague-Dawley rat brain to plasma at 30 mg/kg, po measured at 1 hr post dose by LC/MS-MS analysis; assay type: ADME, organism-based; settings: read-out: BPR; method in brief: as §4

Chain of 5-hydroxytryptamine receptor 2A (P28223 whole entry): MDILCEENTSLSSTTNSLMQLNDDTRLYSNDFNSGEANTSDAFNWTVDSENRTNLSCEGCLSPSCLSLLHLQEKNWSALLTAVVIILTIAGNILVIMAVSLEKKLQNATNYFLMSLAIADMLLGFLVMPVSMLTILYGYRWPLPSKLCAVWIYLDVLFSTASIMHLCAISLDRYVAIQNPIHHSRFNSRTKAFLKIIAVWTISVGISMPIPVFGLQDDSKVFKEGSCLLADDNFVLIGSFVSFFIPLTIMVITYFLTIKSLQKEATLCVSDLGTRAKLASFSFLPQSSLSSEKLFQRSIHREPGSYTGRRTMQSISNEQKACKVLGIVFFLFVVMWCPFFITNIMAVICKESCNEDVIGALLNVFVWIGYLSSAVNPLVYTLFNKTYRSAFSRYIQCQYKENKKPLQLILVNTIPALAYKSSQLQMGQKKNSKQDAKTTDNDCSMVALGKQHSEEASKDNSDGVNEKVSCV
T1 sequence (P41595 whole entry, canonical isoform): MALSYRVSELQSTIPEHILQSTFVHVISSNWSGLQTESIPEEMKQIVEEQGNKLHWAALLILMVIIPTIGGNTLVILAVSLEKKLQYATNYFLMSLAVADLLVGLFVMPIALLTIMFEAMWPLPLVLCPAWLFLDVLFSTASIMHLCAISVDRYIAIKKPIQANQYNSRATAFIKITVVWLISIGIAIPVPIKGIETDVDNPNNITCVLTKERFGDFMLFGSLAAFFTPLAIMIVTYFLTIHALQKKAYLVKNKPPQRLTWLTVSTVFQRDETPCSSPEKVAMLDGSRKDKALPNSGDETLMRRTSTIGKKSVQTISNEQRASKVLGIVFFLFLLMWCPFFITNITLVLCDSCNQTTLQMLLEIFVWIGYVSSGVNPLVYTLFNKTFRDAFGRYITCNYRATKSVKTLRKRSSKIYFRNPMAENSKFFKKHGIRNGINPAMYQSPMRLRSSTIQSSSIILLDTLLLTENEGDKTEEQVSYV

Compound | EC50 [2] [µM] | EC50 [3] [µM] | Intrinsic activity [4] | EC50 [5] [nM] | remaining at 10 min [7] [%] | remaining at 10 min [8] [%] | other results
Cc1cc2c(cc1C(F)(F)F)N(C(=O)Nc1ccc(Oc3cccnc3C)nc1)CC2 [SB-243213] | – | – | – | – | – | – | Activity (Rattus norvegicus [1]): 15%
Cc1nc(-c2cccc3ccccc23)sc1C(=O)N1CCN(C)CC1 | > 10 | > 10 | 0.8 | 43 to 123 | – | – | EC50 [6]: 130 nM
Cc1nc(-c2cccc3ccccc23)sc1C(=O)N1CCc2[nH]cnc2C1 | > 10 | > 10 | 1 | 68 | 70 | 15 | –
Cc1c(C(=O)NN2CCCCC2)nn(-c2ccc(Cl)cc2Cl)c1-c1ccc(Cl)cc1 [RIMONABANT] | – | – | – | – | – | – | Activity (Rattus norvegicus [9]): 27%
CCn1nc(-c2cccc3cccnc23)cc1-c1cccnn1 | 0.003 to 0.006 | 0.151 | 1 | 2 | 8 | – | Intrinsic activity [10]: 0.2
Cc1cn(-c2cccc3ccccc23)cc1C(=O)N1CCC(CO)CC1 | > 10 | > 10 | 0.7 | 369 to 433 | 67 | 18 | –
Cc1nc(-c2cccc3ccccc23)sc1C(=O)N1CCC(O)CC1 | > 10 | > 10 | 0.9 | 47 | 84 | 34 | –
Cn1cc(-c2cccc3ccccc23)cc1C(=O)N1CCC(CO)CC1 | > 10 | > 10 | 1 | 41 to 45 | 76 | 57 | –
Cc1nc(-c2cccc3ccccc23)sc1C(=O)N1CCCCC1 | > 10 | > 10 | 1 | 24 | 24 | 1 | –
Cc1nc(-c2cccc3ccccc23)sc1C(=O)N1CCOCC1 | > 10 | > 10 | 0.8 | 95 to 115 | 50 | 6 | –
O=C(c1csc(-c2cccc(Cl)c2Cl)n1)N1CCOCC1 | > 10 | > 10 | 0.8 | 119 to 128 | – | – | EC50 [6]: 2 nM
Cc1nc(-c2cccc3ccccc23)oc1C(=O)N1CCC(CO)CC1 | > 10 | > 10 | 0.9 | 63 to 140 | 33 | 24 | –
Cc1oc(-c2cccc3ccccc23)nc1C(=O)N1CCC(CO)CC1 | > 10 | > 10 | 1 | 381 to 575 | 62 | 16 | –
Cc1nc(-c2cccc3ccccc23)sc1C(=O)N(C)CCO | > 10 | > 10 | 0.9 | 30 to 50 | 67 | 22 | –
Cn1nc(-c2cccc3ccccc23)cc1C(=O)N1CCC(CO)CC1 | > 10 | 0.075 | 1 | 6 | 92 | 37 | concentration at 2 h [11]: 721 nM; Papp [12]: 58.8 ×10⁻⁶ cm/s; Papp [13]: 61.3 ×10⁻⁶ cm/s; Papp B→A [14]: 16.8 ×10⁻⁶ cm/s; Papp A→B [15]: 32.3 ×10⁻⁶ cm/s; efflux ratio [16]: 0.5; fraction unbound [17]: 0.023; fraction unbound [18]: 0.076; half-life [19]: 36 min; half-life [20]: 8 min; concentration at 2 h [21]: 2480 nM; Kp at 2 h [22]: 0.3
Cc1nn(-c2cccc3ccccc23)cc1C(=O)N1CCC(CO)CC1 | > 10 | > 10 | 1 | 16 | 88 | 51 | –
Cc1nc(-c2cccc3ccccc23)sc1C(=O)N1CCCC(O)CC1 (configuration not stated) | > 10 | > 10 | 0.9 | 17 to 25 | 50 | 8 | –
Cc1nc(-c2cccc3ccccc23)sc1C(=O)N(C)CCc1cccnc1 | > 10 | > 10 | 0.7 | 38 to 39 | < 1 | 1 | –
Cc1[nH]c(-c2cccc3ccccc23)cc1C(=O)N1CCC(CO)CC1 | > 10 | > 10 | 0.9 | 12 | 76 | 44 | concentration at 1 h [23]: 202 nM; Papp [12]: 62.4 ×10⁻⁶ cm/s; Papp [13]: 49.2 ×10⁻⁶ cm/s; Papp B→A [14]: 21.9 ×10⁻⁶ cm/s; Papp A→B [15]: 17.2 ×10⁻⁶ cm/s; efflux ratio [16]: 1.3; fraction unbound [17]: 0.017; fraction unbound [18]: 0.075; half-life [19]: 41 min; half-life [20]: 11 min; concentration at 1 h [24]: 1140 nM; Kp at 1 h [25]: 0.2
Cc1nc(-c2cccc3ccccc23)sc1C(=O)N(C)Cc1cccnc1 | > 10 | > 10 | 0.8 | 12 to 15 | 5 | 4 | –
